A short description of data set [1]: Half life in rat after 2 mg/kg peroral administration. The conditions noted are these: in vivo, po. The data set is classed as ADME, organism-based. Set-up: dose 2 mg/kg, route oral.
The nature of data set [2]: Maximum concentration in rat after 2 mg/kg peroral administration. Set-up: dose 2 mg/kg, route oral. Format: ADME, organism-based. The note with it: in vivo, po.
For data set [3], the species on record is Cavia porcellus. Put plainly: Electrophysiological effect on isolated guinea pig heart as change in coronary perfusion pressure at 3 uM. Format: functional.
The next data set deals with Cytochrome P450 3A4 (Homo sapiens, UniProt P08684). In words: Inhibition of human cytochrome P450 3A4.
Chain of Cytochrome P450 3A4 (P08684 whole entry): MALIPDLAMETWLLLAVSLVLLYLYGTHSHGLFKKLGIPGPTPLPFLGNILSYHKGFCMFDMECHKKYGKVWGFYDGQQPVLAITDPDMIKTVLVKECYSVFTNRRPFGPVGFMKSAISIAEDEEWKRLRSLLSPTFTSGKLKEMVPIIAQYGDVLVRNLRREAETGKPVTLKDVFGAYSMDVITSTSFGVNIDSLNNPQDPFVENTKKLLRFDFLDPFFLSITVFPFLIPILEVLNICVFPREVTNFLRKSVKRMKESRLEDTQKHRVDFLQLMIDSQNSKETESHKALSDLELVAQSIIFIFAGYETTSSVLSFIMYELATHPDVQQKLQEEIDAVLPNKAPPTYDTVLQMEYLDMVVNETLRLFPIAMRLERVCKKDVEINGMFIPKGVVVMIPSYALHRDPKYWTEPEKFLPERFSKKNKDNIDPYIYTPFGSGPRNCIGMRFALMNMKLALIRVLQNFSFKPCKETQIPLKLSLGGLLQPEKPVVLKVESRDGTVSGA
Data set [4] can be described thus: Clearance of compound in rat after 1 mg/kg i.v. administration. The data set is classed as ADME, organism-based. The conditions noted are these: plasma, iv, read-out: Clp. Set-up: dose 1 mg/kg, route intravenous.
Data set [5] is described as follows: Oral bioavailability in rat (dose 2 mg/kg). Format: ADME, organism-based. The conditions noted are these: in vivo.
The species named for data set [6] is Cavia porcellus. Put plainly: Electrophysiological effect on isolated guinea pig heart as change in S-H interval at 3 uM. Format: functional.
The next data set addresses Cytochrome P450 2C9 (Homo sapiens, UniProt P11712). Put plainly: Inhibition of cytochrome P450 2C9 (human).
The nature of data set [7]: Metabolic stability (% remaining at 30 mins) in human S9. The note with it: human S9 fraction. Format: ADME. The method, boiled down:
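Incubated 30 min with human liver S9 (2 mg/mL protein, NADH added), n=2. Reported as % parent remaining.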

For data set [8], the species on record is Cavia porcellus. Put plainly: Electrophysiological effect on isolated guinea pig heart as change in H-V interval at 3 uM. Format: functional.
The next data set addresses T1, Cytochrome P450 1A2 (Homo sapiens, UniProt P05177).
T1 sequence (P05177 whole entry): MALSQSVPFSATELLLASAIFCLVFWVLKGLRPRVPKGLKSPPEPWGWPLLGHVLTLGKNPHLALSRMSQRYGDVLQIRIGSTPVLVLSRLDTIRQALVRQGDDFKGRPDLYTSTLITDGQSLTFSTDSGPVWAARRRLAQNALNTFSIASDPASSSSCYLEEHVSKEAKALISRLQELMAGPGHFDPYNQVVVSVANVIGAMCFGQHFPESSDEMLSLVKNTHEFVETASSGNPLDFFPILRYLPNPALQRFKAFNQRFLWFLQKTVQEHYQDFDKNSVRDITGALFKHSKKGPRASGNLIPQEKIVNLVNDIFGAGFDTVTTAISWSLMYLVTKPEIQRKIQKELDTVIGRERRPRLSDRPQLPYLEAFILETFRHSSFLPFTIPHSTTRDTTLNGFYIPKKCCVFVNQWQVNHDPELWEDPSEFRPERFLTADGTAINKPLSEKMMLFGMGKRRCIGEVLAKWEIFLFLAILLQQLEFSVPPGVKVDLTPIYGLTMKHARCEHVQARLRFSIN
Put plainly: Inhibition of human cytochrome P450 1A2.

The nature of data set [9]: Total concentration in rat after 2 mg/kg peroral administration in 24 hours. The conditions noted are these: in vivo, po. The data set is classed as ADME, organism-based. Set-up: dose 2 mg/kg, route oral.
Data set [10] in a line: Total concentration in rat after 1 mg/kg i.v. administration in 24 hours. Format: ADME, organism-based. Set-up: dose 1 mg/kg, route intravenous. The conditions noted are these: in vivo, iv.
The nature of data set [11]: Time to reach maximum concentration in rat after 2 mg/kg peroral administration. Format: ADME, organism-based. Set-up: dose 2 mg/kg, route oral. The conditions noted are these: in vivo, po.
Data set [12] in a line: Half life in rat after 1 mg/kg i.v. administration. Format: ADME, organism-based. Set-up: dose 1 mg/kg, route intravenous. The note with it: in vivo, iv.
The nature of data set [13]: Volume of distribution of compound in rat after 1 mg/kg i.v. administration. Format: ADME, organism-based. Set-up: dose 1 mg/kg, route intravenous. The conditions noted are these: in vivo, iv, read-out: Vdss.

Chain of Cytochrome P450 2C9 (P11712 whole entry): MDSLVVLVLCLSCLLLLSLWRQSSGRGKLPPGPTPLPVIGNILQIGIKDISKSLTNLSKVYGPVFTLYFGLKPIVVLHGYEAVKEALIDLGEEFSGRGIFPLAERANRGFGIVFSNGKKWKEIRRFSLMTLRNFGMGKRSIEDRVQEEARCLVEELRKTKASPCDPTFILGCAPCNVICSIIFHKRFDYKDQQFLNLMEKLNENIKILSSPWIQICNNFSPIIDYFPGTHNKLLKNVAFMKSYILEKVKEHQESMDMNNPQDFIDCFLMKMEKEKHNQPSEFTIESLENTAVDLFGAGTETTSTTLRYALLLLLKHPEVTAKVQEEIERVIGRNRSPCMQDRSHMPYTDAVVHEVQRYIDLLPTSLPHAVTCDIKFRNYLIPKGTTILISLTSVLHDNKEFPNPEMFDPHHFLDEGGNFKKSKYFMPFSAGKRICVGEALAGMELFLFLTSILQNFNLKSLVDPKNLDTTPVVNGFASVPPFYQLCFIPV

Turning to `Cc1nc2cc(OC[C@H](O)CN3CCN(CC(=O)Nc4c(C)cccc4C)CC3)ccc2s1`, the half-life in [1] is 1.2 h; in data set [12], 1.4 h. The Cmax in data set [2] came to 26.1 ng/mL. Also, the “Delta CPP” value in the data set listed under Cavia porcellus [3] is recorded as -8 mmHg. The IC50 against Cytochrome P450 3A4 was 23 µM; at Cytochrome P450 2C9, above 100 µM; against Cytochrome P450 1A2, above 100 µM. In data set [4], the clearance was determined as 54.5 mL/min/kg. Further, in data set [5], the bioavailability turned out to be 19.5%. Also, in the data set filed under Cavia porcellus [6], the “Delta S-H” value came to 3 ms. The amount remaining at 0.5 h in data set [7] was 50%. In the data set listed under Cavia porcellus [8], the “Delta H-V” value is 4 ms. The area under the curve (AUC) at 24 h in data set [9] was 61.1 ng·h/mL; in data set [10], 313 ng·h/mL. The time to peak (Tmax) in [11] came out at 0.83 h. Besides, the Vd in data set [13] worked out at 6.2 L/kg.

The term half-life denotes the time needed for the level to fall by half in the phase considered. The Cmax is the maximum level reached in the sampled fluid or tissue. Usually IC50 stands for the midpoint of a concentration-inhibition curve. High values mean weaker potency, low ones greater potency. By bioavailability is commonly meant dose-corrected exposure relative to a reference, in per cent. High values mean good availability, low ones poor availability. Broadly, the amount remaining is the share of the starting amount still present when the sample was taken. The low end stands for a greater loss, the high end for greater stability. By AUC is commonly meant concentration integrated over time. For orientation: Tmax means the time at which the peak concentration occurs.

The values above are taken from ChEMBL document CHEMBL1148425, “New fatty acid oxidation inhibitors with increased potency lacking adverse metabolic and electrophysiological properties” (Bioorg Med Chem Lett, 2004).
